Assay results reported in ChEMBL document CHEMBL1141579, “Synthesis, cytostatic, and antiviral activity of novel 6-[2-(dialkylamino)ethyl]-, 6-(2-alkoxyethyl)-, 6-[2-(alkylsulfanyl)ethyl]-, and 6-[2-(dialkylamino)vinyl]purine nucleosides” (Bioorg Med Chem, 2008).
The source made the active and inactive calls. The rule behind the calls is not given here.

Tests used:
CCRF-CEM [1] = assay: Cytostatic activity against human CCRF-CEM cells ATCC CCL 119 assessed as growth reduction after 72 hrs; type: functional, cell-based
Outline: (§1)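 Cells grown in RPMI 1640 with foetal calf serum in 24-well plates. Counted in a haematological analyzer 72 h after drug addition. Inhibition expressed as IC50.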

[2] = Cytotoxicity against human MT4 cells after 5 days; type: cell-based
Outline: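 MT-4 cells were seeded at 2 · 10^3 cells/well. Compounds were serially diluted in culture medium and cells were incubated for 5 days. Survival was measured by CellTiter Glo luminescence, in duplicate (N = 2).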

Hepatitis C virus = assay: Antiviral activity against HCV 1b Con1 replicon in Huh7 cells; type: functional, organism-based, Hepatitis C virus subtype 1b; details: Huh-7
Outline: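 Con-1/lucneo replicon cells seeded at 8 × 10^3 per well in medium without Geneticin. Compounds serially diluted in DMSO and added 1:200 (0.5% DMSO final). Incubated 3 days at 37 C. Cells lysed and luciferase activity read by luminometer. EC50 by non-linear regression, N = 2.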

L1210 = assay: Cytostatic activity against mouse L1210 cells ATCC CCL219 assessed as growth reduction after 72 hrs; type: functional, cell-based; details: for IC50: L1210, 72 h; outline: as §1
[3] = Cytotoxicity against human Huh7 cells harboring con1 replicon after 3 days by MTT assay; type: cell-based, Huh-7
Outline: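 Con-1 replicon-bearing Huh-7 cells were seeded at 8 · 10^3 cells per well in medium without Geneticin. Compound was serially diluted in 100% DMSO and added 1:200, giving 0.5% DMSO final. Cells were incubated at 37 C for 3 days. Toxicity was read at the end, in duplicate (N = 2).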

HL-60 [4] = assay: Cytostatic activity against human HL60 cells ATCC CCL 240 assessed as growth reduction after 72 hrs; type: functional, cell-based; details: for IC50: HL-60, 72 h; outline: as §1
HL-60 [5] = assay: Cytostatic activity against human HL60 cells ATCC CCL 240 assessed as cell viability by XTT test; type: functional, cell-based
Outline: (§2)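 Cell viability quantified by the XTT spectrophotometric assay. Inhibition expressed as IC50.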

CCRF-CEM [6] = assay: Cytostatic activity against human CCRF-CEM cells ATCC CCL 119 assessed as cell viability by XTT test; type: functional, cell-based; outline: as §2
HL-60 [7] = assay: Cell cycle arrest in human HL60 cells assessed as accumulation in G2/M phase at 3.5 uM relative to control; type: functional
Outline: (§3)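 HL-60 cells treated at the stated concentration, then fixed in ethanol. Stained with propidium iodide in buffer containing RNase A and analysed by flow cytometry. Result given as the ratio of the treated to the control cell fraction in each phase (G1, S, G2/M).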

HL-60 [8] = assay: Cell cycle arrest in human HL60 cells assessed as accumulation in G1 phase at 14 uM relative to control; type: functional; outline: as §3
HL-60 [9] = assay: Cell cycle arrest in human HL60 cells assessed as accumulation in G1 phase at 3.5 uM relative to control; type: functional; outline: as §3
HL-60 [10] = assay: Cell cycle arrest in human HL60 cells assessed as accumulation in S phase at 14 uM relative to control; type: functional; outline: as §3
HL-60 [11] = assay: Cell cycle arrest in human HL60 cells assessed as accumulation in S phase at 3.5 uM relative to control; type: functional; outline: as §3
HL-60 [12] = assay: Cell cycle arrest in human HL60 cells assessed as accumulation in G2/M phase at 14 uM relative to control; type: functional; outline: as §3
HL-60 [13] = assay: Cell cycle arrest in human HL60 cells assessed as accumulation in G2/M phase at 18 uM relative to control; type: functional; outline: as §3
HL-60 [14] = assay: Cell cycle arrest in human HL60 cells assessed as accumulation in G1 phase at 18 uM relative to control; type: functional; outline: as §3
HL-60 [15] = assay: Cell cycle arrest in human HL60 cells assessed as accumulation in G2/M phase at 4.5 uM relative to control; type: functional; outline: as §3
HL-60 [16] = assay: Cell cycle arrest in human HL60 cells assessed as accumulation in G1 phase at 4.5 uM relative to control; type: functional; outline: as §3
HL-60 [17] = assay: Cell cycle arrest in human HL60 cells assessed as accumulation in S phase at 4.5 uM relative to control; type: functional; outline: as §3
HL-60 [18] = assay: Cell cycle arrest in human HL60 cells assessed as accumulation in S phase at 18 uM relative to control; type: functional; outline: as §3

SMILES | Activity (CCRF-CEM [1]) | EC50 (Hepatitis C virus) [µM] | Activity (L1210) | CC50 at 72 h [3] [µM] | Activity (HL-60 [4]) | IC50 (HL-60 [5]) [µM] | IC50 (CCRF-CEM [6]) [µM] | IC50 (CCRF-CEM [1]) [µM] | IC50 (L1210) [µM] | IC50 (HL-60 [4]) [µM] | other results
COCCc1ncnc2c1ncn2[C@@H]1O[C@H](CO)[C@@H](O)[C@H]1O | inactive | 40 | inactive | > 100 | inactive | – | – | – | – | – | CC50 at 120 h [2]: 13 µM
OC[C@H]1O[C@@H](n2cnc3c(/C=C/N4CCCCC4)ncnc32)C[C@@H]1O | inactive | 53 | inactive | > 100 | inactive | – | – | – | – | – | –
OC[C@H]1O[C@@H](n2cnc3c(/C=C/N4CCOCC4)ncnc32)[C@H](O)[C@@H]1O | – | 5 | – | 23 | – | 0.31 | 0.41 | 2.4 | 2.3 | 4.5 | –
CSCCc1ncnc2c1ncn2[C@@H]1O[C@H](CO)[C@@H](O)[C@H]1O | inactive | > 100 | inactive | > 100 | inactive | – | – | – | – | – | –
CCCCN(/C=C/c1ncnc2c1ncn2[C@@H]1O[C@H](CO)[C@@H](O)[C@H]1O)CCCC | – | 1 | – | 2 | – | 0.84 | 0.83 | 2.5 | 2 | 7.2 | –
OC[C@H]1O[C@@H](n2cnc3c(CCN4CCOCC4)ncnc32)[C@H](O)[C@@H]1O | inactive | 6 | inactive | 31 | inactive | – | – | – | – | – | –
C[C@@]1(O)[C@H](O)[C@@H](CO)O[C@H]1n1cnc2c(N)ncnc21 | – | 0.23 | – | > 100 | – | – | – | – | – | – | –
OC[C@H]1O[C@@H](n2cnc3c(CC4SCCS4)ncnc32)[C@H](O)[C@@H]1O | inactive | > 100 | inactive | > 100 | inactive | – | – | – | – | – | –
CCCCN(CCCC)CCc1ncnc2c1ncn2[C@@H]1O[C@H](CO)[C@@H](O)[C@H]1O | – | 5.6 | – | 37 | – | 13.8 | 4.59 | 6.4 | 4.4 | 5.3 | Activity (HL-60 [7]): 0.93; Activity (HL-60 [8]): 1.51; Activity (HL-60 [9]): 0.85; Activity (HL-60 [10]): 0.68; Activity (HL-60 [11]): 1.15; Activity (HL-60 [12]): 0.64
OC[C@H]1O[C@@H](n2cnc3c(/C=C/N4CCCCC4)ncnc32)[C@H](O)[C@@H]1O | – | 1 | – | 26 | – | 0.44 | 0.32 | 2.1 | 1.55 | 2.3 | CC50 at 120 h [2]: 6 µM
OC[C@H]1O[C@@H](n2cnc3c(CCN4CCOCC4)ncnc32)C[C@@H]1O | inactive | 25 | inactive | > 100 | inactive | – | – | – | – | – | CC50 at 120 h [2]: 13 µM
OC[C@H]1O[C@@H](n2cnc3c(CCSCc4ccccc4)ncnc32)[C@H](O)[C@@H]1O | inactive | > 100 | inactive | > 100 | inactive | – | – | – | – | – | –
COC(=O)CSCCc1ncnc2c1ncn2[C@@H]1O[C@H](CO)[C@@H](O)[C@H]1O | inactive | 54 | inactive | > 100 | inactive | – | – | – | – | – | CC50 at 120 h [2]: > 100 µM
CCN(/C=C/c1ncnc2c1ncn2[C@@H]1O[C@H](CO)[C@@H](O)[C@H]1O)CC | – | 4 | – | 8 | – | 0.81 | 0.67 | 1 | 2.2 | 2.3 | –
CCN(CC)CCc1ncnc2c1ncn2[C@@H]1O[C@H](CO)[C@@H](O)[C@H]1O | – | 6.7 | – | 45 | – | 17.3 | 0.8 | 1.25 | 5.2 | 6.8 | Activity (HL-60 [13]): 0.65; Activity (HL-60 [14]): 1.38; Activity (HL-60 [15]): 0.8; Activity (HL-60 [16]): 0.99; Activity (HL-60 [17]): 1.08; Activity (HL-60 [18]): 0.78
OC[C@H]1O[C@@H](n2cnc3c(CCN4CCCCC4)ncnc32)[C@H](O)[C@@H]1O | inactive | 37 | inactive | > 250 | inactive | – | – | – | – | – | –
O=c1[nH]c(=O)n([C@H]2C[C@H](O)[C@@H](CO)O2)cc1F [FLOXURIDINE] | – | – | – | – | – | – | – | 0.017 | 0.012 | 0.012 | –
CN(C)CCc1ncnc2c1ncn2[C@H]1C[C@H](O)[C@@H](CO)O1 | inactive | 116 | inactive | > 250 | inactive | – | – | – | – | – | –
CN(C)/C=C/c1ncnc2c1ncn2[C@@H]1O[C@H](CO)[C@@H](O)[C@H]1O | – | 4 | – | 5 | – | 0.62 | 0.8 | 1.25 | 2.2 | 3.3 | –
CN(CCc1ncnc2c1ncn2[C@@H]1O[C@H](CO)[C@@H](O)[C@H]1O)Cc1ccccc1 | – | 11 | – | 132 | – | 17.7 | 5.83 | 5.7 | 7.9 | 11.2 | Activity (HL-60 [15]): 0.94; Activity (HL-60 [16]): 1.08; Activity (HL-60 [17]): 0.95
CCCCN(/C=C/c1ncnc2c1ncn2[C@H]1C[C@H](O)[C@@H](CO)O1)CCCC | inactive | 85 | inactive | > 100 | inactive | – | – | – | – | – | –
CN(C)CCc1ncnc2c1ncn2[C@@H]1O[C@H](CO)[C@@H](O)[C@H]1O | inactive | 7 | inactive | 20 | inactive | – | – | – | – | – | –
CN(/C=C/c1ncnc2c1ncn2[C@@H]1O[C@H](CO)[C@@H](O)[C@H]1O)Cc1ccccc1 | – | 0.34 | – | 1 | – | 0.57 | 0.78 | 2.3 | 2.1 | 3.6 | –
OC[C@H]1O[C@@H](n2cnc3c(CCSc4nc5ccccc5s4)ncnc32)[C@H](O)[C@@H]1O | inactive | > 100 | inactive | > 100 | inactive | – | – | – | – | – | –
